Measured values of several laboratories.
Target: Serine/threonine-protein kinase 17A (STK17A, Homo sapiens, UniProt Q9UEE5)
Sequence (Q9UEE5 1-414, as in one of the studies): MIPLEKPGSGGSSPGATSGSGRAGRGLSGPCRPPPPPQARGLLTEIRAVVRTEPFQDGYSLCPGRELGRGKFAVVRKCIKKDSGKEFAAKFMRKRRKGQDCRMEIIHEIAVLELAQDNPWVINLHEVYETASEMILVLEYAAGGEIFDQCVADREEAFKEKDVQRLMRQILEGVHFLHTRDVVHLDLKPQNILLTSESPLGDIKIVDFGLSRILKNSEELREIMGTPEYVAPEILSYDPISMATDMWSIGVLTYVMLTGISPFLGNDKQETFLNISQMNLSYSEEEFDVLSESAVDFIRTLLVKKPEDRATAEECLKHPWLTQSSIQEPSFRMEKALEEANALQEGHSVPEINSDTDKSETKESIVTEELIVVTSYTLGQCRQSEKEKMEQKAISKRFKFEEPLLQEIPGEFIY

SMILES	assay	setting	quantity	result
C#Cc1n[nH]c2c(-c3cn([C@@H](C)c4ccccn4)c(=O)[nH]c3=O)cc(F)cc12	enzyme activity, inhibitor	0.1 µM	inhibition	-0.6%
Nc1ncc(-c2nc(N3CCOCC3)nc(N3CCOCC3)n2)c(C(F)F)n1	binding, competition with immobilised ligand	10 µM	remaining binding	89%
Cc1nn(C)cc1-c1nc2c(N3CCN(Cc4ccc(Cl)cc4)CC3)c(Cl)cnc2[nH]1	binding, competition with immobilised ligand	1 µM	remaining binding	13%
Cn1cncc1[C@](O)(COc1ccc(C#N)cc1-c1ccc(OC(F)(F)F)cc1)c1ccc(C#N)cc1	cell-free assay, competition with immobilised ligand	1 µM	remaining binding	100%
O=c1[nH]c2ccccc2n1C1CCN(Cc2ccc(-c3[nH]c4cc5ncnc5cc4nc3-c3ccccc3)cc2)CC1	cell-free assay	0.5 µM	remaining signal	98.2%
Cn1cc(-c2cc(F)cc(N3CCn4c(cc5c4CCCC5)C3=O)c2CO)cc(Nc2ccc(N3CCN(C4COC4)CC3)cn2)c1=O	enzyme activity, inhibitor	0.1 µM	inhibition	3%
C#Cc1n[nH]c2c(-c3cn([C@@H](C)c4ccccc4)c(=O)[nH]c3=O)cc(F)cc12	enzyme activity, inhibitor	0.1 µM	inhibition	1.1%
Cn1cc(-c2cccc(N3CCc4c(sc5c4CC(C)(C)C5)C3=O)c2CO)cc(Nc2ccncn2)c1=O	enzyme activity, inhibitor	1 µM	inhibition	-5%
CC(C)(C)c1cc(C=C(C#N)C#N)cc(Br)c1O	enzyme activity, inhibitor	0.5 µM	remaining activity	92.3%
COc1ncccc1-c1cnn2ccc(N3CCN(C(=O)OC(C)C)CC3)nc12	binding, competition with immobilised ligand	1 µM	remaining binding	6.4%
